# Laboratory results taken from ChEMBL document CHEMBL1765044, “3-Hydroxypyrimidine-2,4-diones as an inhibitor scaffold of HIV integrase” (J Med Chem, 2011).
# Legend:
# [1] = Inhibition of Human immunodeficiency virus recombinant integrase 3'-processing activity expressed in Escherichia coli after 60 mins using [32P]-labeled oligonucleotide substrate by densitometric analysis
# [2] = Inhibition of HIV recombinant integrase strand transfer activity expressed in Escherichia coli after 60 mins using [32P]-labeled oligonucleotide substrate by densitometric analysis; parameters: species or system Human immunodeficiency virus
# [3] = tested on: Human immunodeficiency virus 1; experiment: Antiviral activity against Human immunodeficiency virus 1 3B infected in CEM-SS cells assessed as reduction in virus-induced cytopathic effect at 10 uM after 6 days; format: functional; parameters: scale not given: the % may be the effect or the level left
# Summary of the method: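 CEM-SS cells were mixed with pre-titered HIV-1 IIIB and the compound at a single 10 μM and incubated for 6 days. Virus dose was set to give 70–95% viability loss in virus-control wells. CPE reduction (cytoprotection) and cell viability were read by MTS. Plates included cell, virus, compound-toxicity and colorimetric control wells, with AZT as positive control.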
# [4] = tested on: Human immunodeficiency virus 1; experiment: Antiviral activity against Human immunodeficiency virus 1 3B infected in human CEM-SS cells assessed as cytoprotection against virus-induced toxicity at 10 uM after 6 days by MTS assay; format: functional
# Summary of the method: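 Single-concentration screen at 10 μM, run only on compounds with strand-transfer IC50 ≤10 μM. CPE reduction (%) and cell viability (%) assessed by MTS; AZT positive control.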
# [5] = tested on: Human immunodeficiency virus 1; experiment: Antiviral activity against Human immunodeficiency virus 1 3B infected in CEM-SS cells assessed as inhibition of viral replication after 6 days; format: functional, organism-based; conditions: 144 h
# Summary of the method: (§1)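 CEM-SS cells mixed with pre-titered HIV-1 IIIB (titer chosen so virus-control wells lose 70–95% viability) plus compound in dose response, incubated 6 days. Viability read by MTS; controls are cells alone, cells+virus, cells+compound and compound alone. EC50 is the concentration protecting 50% against virus-induced loss; CC50 is the concentration killing 50% of cells; TI = CC50/EC50. AZT used as positive control.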
# [6] = (§2) Cytotoxicity against human CEM-SS cells infected with Human immunodeficiency virus 1 3B after 6 days by MTS assay; format: cell-based; conditions: CEM-SS cells infected with HIV-1 3B, read-out: TC50; summary of the method: as §1
# [7] = Therapeutic index, ratio of CC50 for human CEM-SS cells to EC50 for Human immunodeficiency virus 1 3B; format: cell-based; conditions: read-out: TI
# Summary of the method: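 CEM-SS cells mixed with HIV-1 IIIB and compound, incubated 6 days; virus pre-titered so control wells lose 70–95% viability. Cytoprotection (EC50) and cytotoxicity in uninfected compound-only wells (CC50) read by MTS from dose-response. TI calculated as CC50/EC50. Controls: cells only, virus only, and compound only (colorimetric). AZT served as positive control.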
# [8] = tested on: Human immunodeficiency virus 1; conditions: NL4-3
# [9] = tested on: Human immunodeficiency virus 1; experiment: Ratio of IC50 for Human immunodeficiency virus 1 NL4-3 integrase Y143R mutant to IC50 for wild-type Human immunodeficiency virus 1 NL4-3 integrase
# Summary of the method: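 Recombinant HIV-1 integrase (wild type or mutant) was expressed in E. coli, with 10% glycerol in all buffers. Reactions were stopped with EDTA/formamide dye. IC50 came from a logistic nonlinear fit; the ratio is IC50 mutant/WT from two independent experiments.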
# [10] = tested on: Human immunodeficiency virus 1; conditions: NL4-3; remark: listed apart in the source
# [11] = tested on: Human immunodeficiency virus 1; experiment: Fold resistance, ratio of EC50 for raltegravir-resistant Human immunodeficiency virus 1 1556-1 expressing integrase Y143C mutant to EC50 for raltegravir-resistant Human immunodeficiency virus 1 1556-1 expressing wild-type integrase; format: functional
# [12] = Cytotoxicity against human MT4 cells infected with raltegravir-resistant Human immunodeficiency virus 1 8070-2; format: cell-based; conditions: MT4 cells infected with raltegravir-resistant HIV-1 8070-2, read-out: TC50 (the source's name)
# [13] = Cytotoxicity against human MT4 cells infected with raltegravir-resistant Human immunodeficiency virus 1 1556-1; format: cell-based; conditions: MT4 cells infected with raltegravir-resistant HIV-1 1556-1, read-out: TC50 (the source's name)
# [14] = Cytotoxicity against human MT4 cells infected with raltegravir-resistant Human immunodeficiency virus 1 4736-2; format: cell-based; conditions: MT4 cells infected with raltegravir-resistant HIV-1 4736-2, read-out: TC50 (the source's name)
# CEM-SS = experiment: as §2; format: cell-based; conditions: cem-ss, 144 h; summary of the method: as §1
# [15] = tested on: Human immunodeficiency virus 1; experiment: Fold resistance, ratio for Human immunodeficiency virus 1 NL4-3 reverse transcriptase K103N mutant to wild-type Human immunodeficiency virus 1 NL4-3 reverse transcriptase
# Summary of the method: (§3)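 HIV-1 NL4-3 strains carrying the reverse transcriptase K103N or Y181C mutation were tested in MAGI R5 cells, with the NNRTI TNK-651 as control. Fold-resistance is the mutant/wild-type ratio.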
# [16] = tested on: Human immunodeficiency virus 1; experiment: Fold resistance, ratio for Human immunodeficiency virus 1 NL4-3 reverse transcriptase Y181C mutant to wild-type Human immunodeficiency virus 1 NL4-3 reverse transcriptase; summary of the method: as §3
Compound,IC50 [1] [µM],IC50 [2] [µM],Activity [4] [%],also measured
Cc1cn(Cc2ccccc2)c(=O)n(O)c1=O,> 111,> 111,–,–
CC(C)c1c(Cc2ccc(F)cc2)n(Cc2ccc(F)cc2)c(=O)n(O)c1=O,> 111,73,–,–
CC(C)c1c(Cc2ccccc2)n(COCc2ccc(F)cc2)c(=O)[nH]c1=O,> 111,> 111,–,–
CCc1c(Cc2ccccc2)n(Cc2ccccc2)c(=O)n(O)c1=O,> 111,> 111,–,–
Cc1cn(COCc2ccccc2)c(=O)n(O)c1=O,> 111,75,–,–
CCc1c(Cc2ccccc2)c(=O)[nH]c(=O)n1COCc1ccccc1,–,–,100,Activity [3]: 48%
CCc1c(Cc2ccccc2)n(COCc2ccccc2)c(=O)n(O)c1=O,> 111,8.2,–,–
COn1c(=O)c(C(C)C)c(Cc2ccccc2)n(COCc2ccc(F)cc2)c1=O,> 111,> 111,–,–
CC(C)c1c(Cc2ccccc2)n(CCc2ccc(F)cc2)c(=O)n(O)c1=O,> 111,46,–,–
CCc1c(Cc2ccccc2)c(=O)n(O)c(=O)n1COCc1ccc(F)cc1,> 111,11,–,–
CC(C)c1c(Cc2ccc(F)cc2)n(Cc2ccccc2)c(=O)n(O)c1=O,> 111,32,–,–
CC(C)c1c(Cc2ccccc2)n(COCc2cccc(Cl)c2F)c(=O)n(O)c1=O,> 111,2.3,100,EC50 [5]: 0.95 µM; CC50 at 144 h [6]: > 100 µM; selectivity ratio [7]: > 105; Ratio IC50 [8]: 14; Ratio IC50 [9]: 5; Ratio IC50 [10]: 5; Ratio EC50 [11]: >1.7; CC50 [12]: 2 µM; CC50 [13]: 2 µM; CC50 [14]: 2 µM
CC(C)c1c(Cc2ccc(F)cc2)n(COCc2ccccc2)c(=O)n(O)c1=O,> 111,7.3,100,EC50 [5]: 1.1 µM; CC50 (CEM-SS): > 20 µM; selectivity ratio [7]: > 18
CC(C)c1c(Cc2ccccc2)n(COCc2ccc(F)cc2)c(=O)n(C)c1=O,> 111,> 111,–,–
Cc1nnc(C(=O)NC(C)(C)c2nc(C(=O)NCc3ccc(F)cc3)c(O)c(=O)n2C)o1 [RALTEGRAVIR],–,–,–,Ratio IC50 [8]: 139; Ratio IC50 [9]: 24; Ratio IC50 [10]: 8; Ratio EC50 [11]: >855
O=c1c2ccccc2n(Cc2ccc(F)cc2)c(=O)n1O,> 111,–,–,–

Compound,IC50 [1] [µM],IC50 [2] [µM],Activity [4] [%],also measured
CC(C)c1c(Cc2ccccc2)n(CCCCc2ccc(F)cc2)c(=O)n(O)c1=O,> 111,0.56,94,Activity [3]: 6%
Cc1cn(Cc2ccc(F)cc2)c(=O)n(O)c1=O,> 111,> 111,–,–
CC(C)c1c(Cc2ccccc2)n(COCCCCc2ccc(F)cc2)c(=O)n(O)c1=O,> 111,4.5,88,Activity [3]: 12%
CC(C)c1c(Cc2ccccc2)n(Cc2ccc(F)cc2)c(=O)n(O)c1=O,> 111,22,–,–
CC(C)c1c(Cc2ccccc2)n(COCCc2ccc(F)cc2)c(=O)n(O)c1=O,> 111,1.6,83,Activity [3]: 27%
CC(C)c1c(Cc2ccc(F)cc2)n(COCc2ccc(F)cc2)c(=O)n(O)c1=O,> 111,5.5,–,–
CC(C)c1c(Cc2ccccc2)n(COCCCc2ccc(F)cc2)c(=O)n(O)c1=O,> 111,3.2,92,Activity [3]: 30%
CC(C)c1c(Cc2ccccc2)n(Cc2ccccc2)c(=O)n(O)c1=O,> 111,28,–,–
CC(C)c1c(Cc2ccccc2)n(COCc2ccc(F)cc2F)c(=O)n(O)c1=O,> 111,4.8,100,EC50 [5]: 2.1 µM; CC50 (CEM-SS): > 100 µM; selectivity ratio [7]: > 47
CCc1c(Cc2ccccc2)c(=O)[nH]c(=O)n1COCc1ccc(F)cc1,–,–,92,Activity [3]: 10%
O=c1c2ccccc2n(Cc2ccccc2)c(=O)n1O,> 111,–,–,–
CCc1c(Cc2ccccc2)n(Cc2ccc(F)cc2)c(=O)n(O)c1=O,> 111,24,–,–
CCc1c(Cc2ccccc2)c(=O)n(O)c(=O)n1COCc1ccccc1,> 111,36,–,–
CC(C)c1c(Cc2ccccc2)n(COCc2ccc(F)cc2)c(=O)n(O)c1=O,–,–,–,Ratio [15]: 16; Ratio [16]: 48
CC(C)c1c(Cc2ccccc2)n(CCCc2ccc(F)cc2)c(=O)n(O)c1=O,> 111,0.44,97,Activity [3]: 12%
